# Tests used:
# Format in all cases: functional
# SF-295 = assay: Anticancer activity against human SF295 cells after 48 hrs by sulforhodamine B assay; conditions: SF-295, 48 h
# How it was run: (§1)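 NCI 60-cell-line anticancer screen. Each compound is tested at a minimum of five concentrations in 10-fold dilutions with 48 h drug exposure. Cell viability/growth is estimated by sulforhodamine B protein staining. GI50 is the log10 molar concentration giving 50% growth inhibition, read from the dose-response curves and mean graphs of the NCI data screening report. TGI was taken from double screens.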
# 786-0 = assay: Anticancer activity against human 786-0 cells after 48 hrs by sulforhodamine B assay; conditions: 786-0, 48 h; how it was run: as §1
# OVCAR-4 = assay: Anticancer activity against human OVCAR4 cells after 48 hrs by sulforhodamine B assay; conditions: OVCAR-4, 48 h; how it was run: as §1
# HCT-15 = assay: Anticancer activity against human HCT15 cells after 48 hrs by sulforhodamine B assay; conditions: HCT-15, 48 h; how it was run: as §1
# MOLT-4 = assay: Anticancer activity against human MOLT4 cells after 48 hrs by sulforhodamine B assay; conditions: MOLT-4, 48 h; how it was run: as §1
# [1] = Anticancer activity against human Hs 578T cells after 48 hrs by sulforhodamine B assay; how it was run: as §1
# PC-3 = assay: Anticancer activity against human PC3 cells after 48 hrs by sulforhodamine B assay; conditions: PC-3, 48 h; how it was run: as §1
# NCI-H226 = assay: Anticancer activity against human NCI-H226 cells after 48 hrs by sulforhodamine B assay; conditions: NCI-H226, 48 h; how it was run: as §1
# COLO 205 = assay: Anticancer activity against human COLO205 cells after 48 hrs by sulforhodamine B assay; conditions: COLO 205, 48 h; how it was run: as §1
# BT-549 = assay: Anticancer activity against human BT549 cells after 48 hrs by sulforhodamine B assay; conditions: BT-549, 48 h; how it was run: as §1
# SNB-75 = assay: Anticancer activity against human SNB75 cells after 48 hrs by sulforhodamine B assay; conditions: SNB-75, 48 h
# How it was run: (§2)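 Tested in the NCI 60-human-tumour-cell-line screen. Compounds were applied at a minimum of five concentrations in 10-fold dilutions with 48 h exposure. Cell growth was estimated by sulforhodamine B protein staining. GI50 (log10 of molar concentration giving 50% growth inhibition) and TGI were read from the data sheets, dose-response curves and mean graphs. Some cell lines were screened twice.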
# TK-10 = assay: Anticancer activity against human TK10 cells after 48 hrs by sulforhodamine B assay; conditions: TK-10, 48 h; how it was run: as §2
# SK-MEL-2 = assay: Anticancer activity against human SK-MEL-2 cells after 48 hrs by sulforhodamine B assay; conditions: SK-MEL-2, 48 h; how it was run: as §1
# [2] = Anticancer activity against human […] cells after 48 hrs by sulforhodamine B assay; how it was run: as §1
# UO-31 = assay: Anticancer activity against human UO31 cells after 48 hrs by sulforhodamine B assay; conditions: UO-31, 48 h; how it was run: as §2
# SK-OV-3 = assay: Anticancer activity against human SKOV3 cells after 48 hrs by sulforhodamine B assay; conditions: SK-OV-3, 48 h; how it was run: as §1
# HOP-92 = assay: Anticancer activity against human HOP92 cells after 48 hrs by sulforhodamine B assay; conditions: HOP-92, 48 h; how it was run: as §1
# U-251 = assay: Anticancer activity against human U251 cells after 48 hrs by sulforhodamine B assay; conditions: U-251, 48 h; how it was run: as §2
# IGROV-1 = assay: Anticancer activity against human IGROV1 cells after 48 hrs by sulforhodamine B assay; conditions: IGROV-1, 48 h; how it was run: as §1
# SK-MEL-28 = assay: Anticancer activity against human SK-MEL-28 cells after 48 hrs by sulforhodamine B assay; conditions: SK-MEL-28, 48 h; how it was run: as §1
# NCI-H522 = assay: Anticancer activity against human NCI-H522 cells after 48 hrs by sulforhodamine B assay; conditions: NCI-H522, 48 h; how it was run: as §1
# Malme-3M = assay: Anticancer activity against human MALME-3M cells after 48 hrs by sulforhodamine B assay; how it was run: as §1
# HCT-116 = assay: Anticancer activity against human HCT116 cells after 48 hrs by sulforhodamine B assay; conditions: HCT-116, 48 h; how it was run: as §1
# OVCAR-5 = assay: Anticancer activity against human OVCAR5 cells after 48 hrs by sulforhodamine B assay; conditions: OVCAR-5, 48 h; how it was run: as §1
# HOP-62 = assay: Anticancer activity against human HOP62 cells after 48 hrs by sulforhodamine B assay; conditions: HOP-62, 48 h; how it was run: as §1
# DU-145 = assay: Anticancer activity against human DU145 cells after 48 hrs by sulforhodamine B assay; conditions: DU-145, 48 h; how it was run: as §1
# M14 = assay: Anticancer activity against human M14 cells after 48 hrs by sulforhodamine B assay; conditions: M14, 48 h; how it was run: as §1
# CCRF-CEM = assay: Anticancer activity against human CCRF-CEM cells after 48 hrs by sulforhodamine B assay; how it was run: as §1
# SNB-19 = assay: Anticancer activity against human SNB19 cells after 48 hrs by sulforhodamine B assay; conditions: SNB-19, 48 h; how it was run: as §1
# ACHN = assay: Anticancer activity against human ACHN cells after 48 hrs by sulforhodamine B assay; how it was run: as §1
# HL-60 = assay: Anticancer activity against human HL-60(TB) cells after 48 hrs by sulforhodamine B assay; conditions: HL-60, 48 h
# How it was run: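 NCI 60-cell-line anticancer screen. Drugs tested at a minimum of five concentrations at 10-fold dilutions with 48 h exposure. Cell growth estimated by sulforhodamine B protein assay. GI50 is log10 of the molar concentration giving 50% growth inhibition, read from the screening data sheet, dose-response curves and mean graphs.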
# SR = assay: Anticancer activity against human SR cells after 48 hrs by sulforhodamine B assay; how it was run: as §2
# NCI-H460 = assay: Anticancer activity against human NCI-H460 cells after 48 hrs by sulforhodamine B assay; conditions: NCI-H460, 48 h; how it was run: as §1
# SK-MEL-5 = assay: Anticancer activity against human SK-MEL-5 cells after 48 hrs by sulforhodamine B assay; conditions: SK-MEL-5, 48 h; how it was run: as §1
# HCC 2998 = assay: Anticancer activity against human HCC2998 cells after 48 hrs by sulforhodamine B assay; conditions: HCC 2998, 48 h; how it was run: as §1
# K562 = assay: Anticancer activity against human K562 cells after 48 hrs by sulforhodamine B assay; conditions: K562, 48 h; how it was run: as §1
# NCI-H23 = assay: Anticancer activity against human NCI-H23 cells after 48 hrs by sulforhodamine B assay; conditions: NCI-H23, 48 h; how it was run: as §1
# MDA-MB-231 = assay: Anticancer activity against human MDA-MB-231 cells after 48 hrs by sulforhodamine B assay; conditions: MDA-MB-231, 48 h; how it was run: as §1
# NCI/ADR-RES = assay: Anticancer activity against human NCI/ADR-RES cells after 48 hrs by sulforhodamine B assay; how it was run: as §1
# A549 = assay: Anticancer activity against human A549 cells after 48 hrs by sulforhodamine B assay; conditions: A549, 48 h; how it was run: as §1
# CAKI-1 = assay: Anticancer activity against human Caki1 cells after 48 hrs by sulforhodamine B assay; conditions: CAKI-1, 48 h; how it was run: as §1
# MDA-N = assay: Anticancer activity against human MDA-N cells after 48 hrs by sulforhodamine B assay; how it was run: as §1
# UACC-62 = assay: Anticancer activity against human UACC62 cells after 48 hrs by sulforhodamine B assay; conditions: UACC-62, 48 h; how it was run: as §2
# OVCAR-3 = assay: Anticancer activity against human OVCAR-3 cells after 48 hrs by sulforhodamine B assay; conditions: OVCAR-3, 48 h; how it was run: as §1
# HT-29 = assay: Anticancer activity against human HT-29 cells after 48 hrs by sulforhodamine B assay; conditions: HT-29, 48 h; how it was run: as §1
# NCI-H322M = assay: Anticancer activity against human NCI-H322M cells after 48 hrs by sulforhodamine B assay; how it was run: as §1
# SW-620 = assay: Anticancer activity against human SW620 cells after 48 hrs by sulforhodamine B assay; conditions: SW-620, 48 h; how it was run: as §2
# SN12C = assay: Anticancer activity against human SN12C cells after 48 hrs by sulforhodamine B assay; how it was run: as §1
# UACC-257 = assay: Anticancer activity against human UACC257 cells after 48 hrs by sulforhodamine B assay; conditions: UACC-257, 48 h; how it was run: as §2
# EKVX = assay: Anticancer activity against human EKVX cells after 48 hrs by sulforhodamine B assay; how it was run: as §1
# OVCAR-8 = assay: Anticancer activity against human OVCAR8 cells after 48 hrs by sulforhodamine B assay; conditions: OVCAR-8, 48 h; how it was run: as §1
# KM12 = assay: Anticancer activity against human KM12 cells after 48 hrs by sulforhodamine B assay; conditions: KM12, 48 h; how it was run: as §1
# A498 = assay: Anticancer activity against human A498 cells after 48 hrs by sulforhodamine B assay; conditions: A498, 48 h; how it was run: as §1
# T47D = assay: Anticancer activity against human T47D cells after 48 hrs by sulforhodamine B assay; how it was run: as §2
# SF-268 = assay: Anticancer activity against human SF268 cells after 48 hrs by sulforhodamine B assay; conditions: SF-268, 48 h; how it was run: as §1
# RXF 393 = assay: Anticancer activity against human RXF393 cells after 48 hrs by sulforhodamine B assay; conditions: RXF 393, 48 h; how it was run: as §1
# MCF7 = assay: Anticancer activity against human MCF7 cells after 48 hrs by sulforhodamine B assay; conditions: MCF7, 48 h; how it was run: as §1
# MDA-MB-435 = assay: Anticancer activity against human MDA-MB-435 cells after 48 hrs by sulforhodamine B assay; conditions: MDA-MB-435, 48 h; how it was run: as §1
# LOX IMVI = assay: Anticancer activity against human LOXIMVI cells after 48 hrs by sulforhodamine B assay; how it was run: as §1
# SF-539 = assay: Anticancer activity against human SF539 cells after 48 hrs by sulforhodamine B assay; conditions: SF-539, 48 h; how it was run: as §1
structure (smiles),measurement,setting,value
O=c1[nH]c(=O)n([C@H]2C[C@H](O)[C@@H](CO)O2)cc1F [FLOXURIDINE],GI50,SF-295,0.0398 µM
same,GI50,786-0,0.1 µM
same,GI50,OVCAR-4,10 µM
same,GI50,HCT-15,2 µM
same,GI50,MOLT-4,0.0398 µM
same,GI50,[1],3.98 µM
same,GI50,PC-3,0.316 µM
same,GI50,NCI-H226,10 µM
same,GI50,COLO 205,1.58 µM
same,GI50,BT-549,1 µM
same,GI50,SNB-75,0.2 µM
same,GI50,TK-10,5.01 µM
same,GI50,SK-MEL-2,10 µM
same,GI50,[2],0.794 µM
same,GI50,UO-31,0.126 µM
same,GI50,SK-OV-3,2 µM
same,GI50,HOP-92,0.794 µM
same,GI50,U-251,0.126 µM
same,GI50,IGROV-1,2.51 µM
same,GI50,SK-MEL-28,2 µM
same,GI50,NCI-H522,2.51 µM
same,GI50,Malme-3M,7.94 µM
same,GI50,HCT-116,0.126 µM
same,GI50,OVCAR-5,6.31 µM
same,GI50,HOP-62,0.0251 µM
same,GI50,DU-145,0.251 µM
same,GI50,M14,0.158 µM
same,GI50,CCRF-CEM,0.00631 µM
same,GI50,SNB-19,2 µM
same,GI50,ACHN,0.0316 µM
same,GI50,HL-60,0.2 µM
same,GI50,SR,0.0126 µM
same,GI50,NCI-H460,0.002 µM
same,GI50,SK-MEL-5,0.2 µM
same,GI50,HCC 2998,0.001 µM
same,GI50,K562,0.794 µM
same,GI50,NCI-H23,0.501 µM
same,GI50,MDA-MB-231,3.98 µM
same,GI50,NCI/ADR-RES,1.26 µM
same,GI50,A549,0.0126 µM
same,GI50,CAKI-1,0.0316 µM
same,GI50,MDA-N,1.26 µM
same,GI50,UACC-62,0.0398 µM
same,GI50,OVCAR-3,2.51 µM
same,GI50,HT-29,2.51 µM
same,GI50,NCI-H322M,0.501 µM
same,GI50,SW-620,10 µM
same,GI50,SN12C,0.2 µM
same,GI50,UACC-257,3.16 µM
same,GI50,EKVX,10 µM
same,GI50,OVCAR-8,0.126 µM
same,GI50,KM12,6.31 µM
same,GI50,A498,1.26 µM
same,GI50,T47D,1.26 µM
same,GI50,SF-268,0.0126 µM
same,GI50,RXF 393,3.98 µM
same,GI50,MCF7,0.00631 µM
same,GI50,MDA-MB-435,3.16 µM
same,GI50,LOX IMVI,0.0251 µM
same,GI50,SF-539,0.00398 µM
